Laboratory results: ChEMBL document CHEMBL4689842, “EUbOPEN Chemogenomics Library wave 1” (2021)
Where “and” joins values, the source holds several entries; their conditions need not be identical. Equal values may be shown once.

Assays:
U2OS = test: Multiplex assay against U2OS; format: toxicity, cell-based; settings: human
Outline: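 Compound was added to live cells that had been stained at seeding with Hoechst33342, BioTracker Green Microtubule Cytoskeleton Dye, MitoTracker Red and Annexin V Alexa Fluor 680, and imaging followed on a CQ1 microscope at 37°C and 5% CO2. CellPathfinder machine-learning gating divided cells into Hoechst high-intensity objects or normal cells, normal cells into healthy, pyknosed or fragmented nuclei, and pyknosed cells into mitotic or apoptotic. Tubulin, mitochondrial-mass and membrane-permeability phenotypes are per cents of healthy-nucleus cells.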

HEK-293T = test: Incucyte cell viability with HEK293T; format: toxicity, cell-based; settings: human, 10 µM, compound concentration 10 uM; note: filed as whole numbers so only -1 and 0 and 1 occur
[1] = 12 h, 1 µM, compound concentration 1 uM, replicate 1
[2] = 12 h, 1 µM, compound concentration 1 uM, replicate 2
[3] = 12 h, 10 µM, compound concentration 10 uM, replicate 1
[4] = 12 h, 10 µM, compound concentration 10 uM, replicate 2
[5] = 24 h, 1 µM, compound concentration 1 uM, replicate 1
[6] = 24 h, 1 µM, compound concentration 1 uM, replicate 2
[7] = 24 h, 10 µM, compound concentration 10 uM, replicate 1
[8] = 24 h, 10 µM, compound concentration 10 uM, replicate 2
[9] = 48 h, 10 µM, compound concentration 10 uM, replicate 1
[10] = 48 h, 10 µM, compound concentration 10 uM, replicate 2
[11] = 6 h, replicate number 1, timepoint 6 hours
[12] = 12 h, replicate number 1, timepoint 12 hours
[13] = 18 h, replicate number 1, timepoint 18 hours
[14] = 24 h, replicate number 1, timepoint 24 hours

## c1ccc(-c2oc3ncnc(NC[C@@H]4CCCO4)c3c2-c2ccccc2)cc1
U2OS; [1]
  Population Apoptotic (%): 68% and 50%
  Population Fragmented Nuclei (%): 4%
  Population Healthy Nuclei (%): 86% and 84%
  Population Mitochondria Different-Phenotype (%): 12% and 18%
  Population Mitotic Cells (%): 31% and 50%
  Population Normal (%): 98% and 95%
  Population Pyknosed Nuclei (%): 9% and 8%
  Total Cell Count: 173 and 152
U2OS; [2]
  Population Apoptotic (%): 66% and 25%
  Population Fragmented Nuclei (%): 6%
  Population Healthy Nuclei (%): 90%
  Population Hoechst High Intensity Objects (%): 10% and 18%
  Population Mitochondria Different-Phenotype (%): 17% and 35%
  Population Mitotic Cells (%): 33% and 75%
  Population Normal (%): 89% and 81%
  Population Pyknosed Nuclei (%): 7% and 4%
  Total Cell Count: 137 and 107
U2OS; [3]
  Population Apoptotic (%): 78%
  Population Fragmented Nuclei (%): 12%
  Population Healthy Nuclei (%): 64%
  Population Hoechst High Intensity Objects (%): 10%
  Population Membrane Permeable-Phenotype (%): 20%
  Population Mitochondria Different-Phenotype (%): 82%
  Population Mitotic Cells (%): 21%
  Population Normal (%): 89%
  Population Pyknosed Nuclei (%): 22%
  Population Tubulin-Different-Phenotype (%): 93%
  Total Cell Count: 137
U2OS; [4]
  Population Apoptotic (%): 87%
  Population Fragmented Nuclei (%): 14%
  Population Healthy Nuclei (%): 71%
  Population Hoechst High Intensity Objects (%): 6%
  Population Membrane Permeable-Phenotype (%): 34%
  Population Mitochondria Different-Phenotype (%): 56%
  Population Mitotic Cells (%): 12%
  Population Normal (%): 93%
  Population Pyknosed Nuclei (%): 14%
  Population Tubulin-Different-Phenotype (%): 95%
  Total Cell Count: 61
U2OS; [5]
  Population Apoptotic (%): 59% and 70%
  Population Fragmented Nuclei (%): 6%
  Population Healthy Nuclei (%): 79% and 90%
  Population Hoechst High Intensity Objects (%): 2% and 3%
  Population Mitochondria Different-Phenotype (%): 26% and 22%
  Population Mitotic Cells (%): 40% and 30%
  Population Normal (%): 97% and 96%
  Population Pyknosed Nuclei (%): 13% and 5%
  Population Tubulin-Different-Phenotype (%): 83%
  Total Cell Count: 198 and 202
U2OS; [6]
  Population Fragmented Nuclei (%): 4% and 8%
  Population Healthy Nuclei (%): 77% and 87%
  Population Hoechst High Intensity Objects (%): 6% and 8%
  Population Mitochondria Different-Phenotype (%): 19% and 29%
  Population Normal (%): 93% and 91%
  Total Cell Count: 153 and 143
U2OS; [7]
  Population Apoptotic (%): 82%
  Population Fragmented Nuclei (%): 8%
  Population Healthy Nuclei (%): 68%
  Population Hoechst High Intensity Objects (%): 12%
  Population Membrane Permeable-Phenotype (%): 34%
  Population Mitochondria Different-Phenotype (%): 74%
  Population Mitotic Cells (%): 17%
  Population Normal (%): 87%
  Population Pyknosed Nuclei (%): 23%
  Population Tubulin-Different-Phenotype (%): 95%
  Total Cell Count: 138
U2OS; [8]
  Population Apoptotic (%): 100%
  Population Fragmented Nuclei (%): 14%
  Population Hoechst High Intensity Objects (%): 10%
  Population Membrane Permeable-Phenotype (%): 21%
  Population Mitochondria Different-Phenotype (%): 56%
  Population Mitotic Cells (%): 0%
  Population Normal (%): 90%
  Population Pyknosed Nuclei (%): 16%
  Population Tubulin-Different-Phenotype (%): 81%
  Total Cell Count: 60
U2OS; [9]
  Population Apoptotic (%): 70%
  Population Fragmented Nuclei (%): 15%
  Population Healthy Nuclei (%): 57%
  Population Hoechst High Intensity Objects (%): 5%
  Population Membrane Permeable-Phenotype (%): 41%
  Population Mitochondria Different-Phenotype (%): 61%
  Population Mitotic Cells (%): 29%
  Population Normal (%): 94%
  Population Pyknosed Nuclei (%): 26%
  Population Tubulin-Different-Phenotype (%): 89%
  Total Cell Count: 134
U2OS; [10]
  Population Apoptotic (%): 77%
  Population Fragmented Nuclei (%): 12%
  Population Healthy Nuclei (%): 75%
  Population Hoechst High Intensity Objects (%): 10%
  Population Membrane Permeable-Phenotype (%): 62%
  Population Mitochondria Different-Phenotype (%): 27%
  Population Mitotic Cells (%): 22%
  Population Normal (%): 90%
  Population Pyknosed Nuclei (%): 12%
  Population Tubulin-Different-Phenotype (%): 72%
  Total Cell Count: 80
HEK-293T; [11]
  Growth Rate: 0
HEK-293T; [12]
  Growth Rate: 0
HEK-293T; [13]
  Growth Rate: 0
HEK-293T; [14]
  Growth Rate: 0

## Cl.Cn1c2c(c3ccc(Cl)c(Cl)c31)C(C#N)C1(CCNCC1)NC2=O (stereo not drawn)
U2OS; [1]
  Population Apoptotic (%): 30%
  Population Fragmented Nuclei (%): 2%
  Population Healthy Nuclei (%): 90%
  Population Hoechst High Intensity Objects (%): 1%
  Population Mitochondria Different-Phenotype (%): 14%
  Population Mitotic Cells (%): 69%
  Population Normal (%): 98%
  Population Pyknosed Nuclei (%): 7%
  Population Tubulin-Different-Phenotype (%): 19%
  Total Cell Count: 137
U2OS; [2]
  Population Apoptotic (%): 0%
  Population Fragmented Nuclei (%): 4%
  Population Healthy Nuclei (%): 94%
  Population Hoechst High Intensity Objects (%): 13%
  Population Membrane Permeable-Phenotype (%): 9%
  Population Mitochondria Different-Phenotype (%): 36%
  Population Mitotic Cells (%): 100%
  Population Normal (%): 86%
  Population Pyknosed Nuclei (%): 0%
  Population Tubulin-Different-Phenotype (%): 38%
  Total Cell Count: 159
U2OS; [3]
  Population Apoptotic (%): 56%
  Population Fragmented Nuclei (%): 20%
  Population Healthy Nuclei (%): 20%
  Population Hoechst High Intensity Objects (%): 3%
  Population Membrane Permeable-Phenotype (%): 53%
  Population Mitochondria Different-Phenotype (%): 80%
  Population Mitotic Cells (%): 43%
  Population Normal (%): 96%
  Population Pyknosed Nuclei (%): 58%
  Population Tubulin-Different-Phenotype (%): 96%
  Total Cell Count: 183
U2OS; [4]
  Population Apoptotic (%): 61%
  Population Fragmented Nuclei (%): 22%
  Population Healthy Nuclei (%): 27%
  Population Hoechst High Intensity Objects (%): 24%
  Population Membrane Permeable-Phenotype (%): 36%
  Population Mitochondria Different-Phenotype (%): 90%
  Population Mitotic Cells (%): 38%
  Population Normal (%): 75%
  Population Pyknosed Nuclei (%): 49%
  Population Tubulin-Different-Phenotype (%): 95%
  Total Cell Count: 123
U2OS; [5]
  Population Apoptotic (%): 40%
  Population Fragmented Nuclei (%): 4%
  Population Healthy Nuclei (%): 88%
  Population Hoechst High Intensity Objects (%): 1%
  Population Membrane Permeable-Phenotype (%): 5%
  Population Mitochondria Different-Phenotype (%): 13%
  Population Mitotic Cells (%): 60%
  Population Normal (%): 98%
  Population Pyknosed Nuclei (%): 6%
  Population Tubulin-Different-Phenotype (%): 26%
  Total Cell Count: 129
U2OS; [6]
  Population Apoptotic (%): 75%
  Population Fragmented Nuclei (%): 3%
  Population Healthy Nuclei (%): 93%
  Population Hoechst High Intensity Objects (%): 10%
  Population Membrane Permeable-Phenotype (%): 8%
  Population Mitochondria Different-Phenotype (%): 29%
  Population Mitotic Cells (%): 25%
  Population Normal (%): 89%
  Population Pyknosed Nuclei (%): 2%
  Population Tubulin-Different-Phenotype (%): 31%
  Total Cell Count: 157
U2OS; [7]
  Population Apoptotic (%): 85%
  Population Fragmented Nuclei (%): 37%
  Population Healthy Nuclei (%): 10%
  Population Hoechst High Intensity Objects (%): 16%
  Population Membrane Permeable-Phenotype (%): 92%
  Population Mitochondria Different-Phenotype (%): 100%
  Population Mitotic Cells (%): 14%
  Population Normal (%): 83%
  Population Pyknosed Nuclei (%): 52%
  Population Tubulin-Different-Phenotype (%): 92%
  Total Cell Count: 231
U2OS; [8]
  Population Apoptotic (%): 76%
  Population Fragmented Nuclei (%): 33%
  Population Healthy Nuclei (%): 17%
  Population Hoechst High Intensity Objects (%): 30%
  Population Membrane Permeable-Phenotype (%): 75%
  Population Mitochondria Different-Phenotype (%): 91%
  Population Mitotic Cells (%): 23%
  Population Normal (%): 69%
  Population Pyknosed Nuclei (%): 49%
  Population Tubulin-Different-Phenotype (%): 91%
  Total Cell Count: 164
HEK-293T; [11]
  Growth Rate: 0
HEK-293T; [12]
  Growth Rate: 0
HEK-293T; [13]
  Growth Rate: 0
HEK-293T; [14]
  Growth Rate: 0
